Test results reported in ChEMBL document CHEMBL1126796, “2-(Alkylamino)nicotinic acid and analogs. Potent angiotensin II antagonists” (J Med Chem, 1993).
Activity calls are given as the source filed them. The rule behind the calls is not given here.

Tests used:
Rattus norvegicus [1] = assay: % decrease in blood pressure after 4 hours at a dose of 10 mg/kg in male rats by using Renal artery hypertensive model; assay type: functional
In short: (§1)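 Male Sprague-Dawley rats (300-350 g) were made hypertensive by renal artery ligation and used on day 6 or 7 after ligation. Arterial pressure was measured from an indwelling femoral artery catheter, with blood pressure and heart rate recorded on line. Read-out is % decrease in blood pressure at 4 h, ±SEM, with number of rats.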

Rattus norvegicus [2] = assay: % decrease in blood pressure after 4 hours in male rats at a dose of 3 mg/kg by using Renal artery hypertensive model; IA means inactive; assay type: functional, organism-based; set-up: dose 3 mg/kg; in short: as §1
Rattus norvegicus [3] = assay: % decrease in blood pressure after 4 hours at a dose of 10 mg/kg in male rats by using Furosemide-treated spontaneous hypertensive model; assay type: functional
In short: (§2)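 Male SHR, 20-24 weeks old, pretreated with furosemide 10 mg/kg sc at 22 and 4 h before the experiment; compound dosed orally. Arterial pressure was recorded from an indwelling femoral artery catheter with on-line blood pressure and heart rate analysis. Read-out is % fall in blood pressure at 4 h and at 24 h, ±SEM, with number of rats.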

Rattus norvegicus [4] = assay: % decrease in blood pressure after 24 hours at a dose of 10 mg/kg in male rats by using Furosemide-treated spontaneous hypertensive model; assay type: functional; in short: as §2
Rattus norvegicus [5] = assay: % decrease in blood pressure after 24 hours at a dose of 1 mg/kg in male rats by using Furosemide-treated spontaneous hypertensive model; assay type: functional; in short: as §2
Rattus norvegicus [6] = assay: % decrease in blood pressure after 4 hours at a dose of 1 mg/kg in male rats by using Furosemide-treated spontaneous hypertensive model; assay type: functional; in short: as §2

CCCCc1nc(Cl)c(CO)n1Cc1ccc(-c2ccccc2-c2nnn[nH]2)cc1 [LOSARTAN]
Decrease in blood pressure (Rattus norvegicus [1]): 27% | Decrease in blood pressure (Rattus norvegicus [2]): inactive | Decrease in blood pressure (Rattus norvegicus [3]): 21% | Decrease in blood pressure (Rattus norvegicus [4]): 34%

CCCCN(Cc1ccc(-c2ccccc2-c2nn[nH]n2)cc1)c1nccnc1C(=O)O
Decrease in blood pressure (Rattus norvegicus [5]): 21% | Decrease in blood pressure (Rattus norvegicus [6]): 7%

CCCN(Cc1ccc(-c2ccccc2-c2nn[nH]n2)cc1)c1nccc(C)c1C(=O)O
Decrease in blood pressure (Rattus norvegicus [5]): 15% | Decrease in blood pressure (Rattus norvegicus [6]): 10%
